According to ChEMBL document CHEMBL4011607 (J Med Chem, 2017):

What was measured:
[1] = system: Canis familiaris; assay: Unbound clearance in dog at […], iv; assay type: ADME, organism-based, Canis lupus familiaris; conditions: in vivo; also: dose 0.25 mg/kg
[2] = system: Rattus norvegicus; assay: Unbound clearance in rat at 0.5 mg/kg, iv; assay type: ADME, organism-based; conditions: in vivo
Method in brief: (§1)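 Rats received 0.5 mg/kg iv as a solution in DMSO. Clearance, half-life and Vdss are taken from the plasma profile. Unbound clearance is total clearance divided by plasma fraction unbound.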

[3] = (§2) Clearance in rat at 0.5 mg/kg, iv; assay type: ADME, organism-based; conditions: in vivo; method in brief: as §1
[4] = Intrinsic clearance in rat liver microsomes at 1 uM after 40 mins by LC-MS/MS assay; assay type: ADME, microsome; conditions: read-out: CLH
[5] = Intrinsic clearance in human liver microsomes at 1 uM after 40 mins by LC-MS/MS assay; assay type: ADME, microsome; conditions: read-out: CLH
[6] = Oral bioavailability in rat at 10 mg/kg; assay type: ADME, organism-based; conditions: in vivo
Method in brief: (§3)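 Single oral dose in solution in 1% Tween 80/2.0% HPMC, 97% water, pH 10 with KOH; rat 10 mg/kg, dog 2 mg/kg. Plasma profile gives AUC, tmax and %F.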

[7] = system: Canis familiaris; assay: Drug metabolism in po dosed dog assessed as racemization after 24 hrs; assay type: ADME, organism-based, Canis lupus familiaris; conditions: in vivo
Method in brief: (§4)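 A related atropisomeric analogue was dosed to preclinical species and checked in vivo for interconversion to the other atropisomer. Monkey iv, 1 h; rat iv, 1 h; dog po, 24 h; mouse po, 12 h.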

[8] = system: Rattus norvegicus; assay: Drug metabolism in iv dosed rat assessed as racemization after 1 hr; assay type: ADME, organism-based; conditions: in vivo; method in brief: as §4
[9] = (§5) Volume of distribution at steady state in rat at 0.5 mg/kg, iv; assay type: ADME, organism-based; conditions: in vivo, read-out: Vdss; method in brief: as §1
[10] = (§6) Half life in rat at 0.5 mg/kg, iv; assay type: ADME, organism-based; conditions: in vivo; method in brief: as §1
[11] = (§7) Half life in dog at […], iv; assay type: ADME, organism-based, Canis lupus familiaris; conditions: in vivo; also: dose 0.25 mg/kg
[12] = (§8) Volume of distribution at steady state in dog at […], iv; assay type: ADME, organism-based, Canis lupus familiaris; conditions: in vivo, read-out: Vdss; also: dose 0.25 mg/kg
[13] = system: Mus musculus; assay: Drug metabolism in po dosed mouse assessed as racemization after 12 hrs; assay type: ADME, organism-based; conditions: in vivo; method in brief: as §4
[14] = (§9) Oral bioavailability in dog at 2 mg/kg; assay type: ADME, organism-based, Canis lupus familiaris; conditions: in vivo; method in brief: as §3
[15] = system: Rhesus monkey; assay: Drug metabolism in iv dosed monkey assessed as racemization after 1 hr; assay type: ADME, organism-based, Macaca mulatta; conditions: in vivo; method in brief: as §4
[16] = Intrinsic clearance in dog liver microsomes at 1 uM after 40 mins by LC-MS/MS assay; assay type: ADME, Canis lupus familiaris, microsome; conditions: read-out: CLH
[17] = (§10) Clearance in dog at […], iv; assay type: ADME, organism-based, Canis lupus familiaris; conditions: in vivo; also: dose 0.25 mg/kg
[18] = Chemical stability of compound in 1N NaOH assessed as amide bond hydrolysis at room temperature; assay type: physicochemical
[19] = system: Canis familiaris; assay: as §9; assay type: ADME, organism-based, Canis lupus familiaris; conditions: in vivo; method in brief: as §3
[20] = system: Plasma; assay: Plasma concentration in po dosed capsaicin-induced nociception pain C57BL/6 mouse model administered 4 hrs prior to capsaicin challenge; assay type: ADME, organism-based; conditions: in vivo
[21] = system: Rattus norvegicus; assay: as §2; assay type: ADME, organism-based; conditions: in vivo; method in brief: as §1
[22] = Chemical stability of compound in NaOH assessed as racemization at above 100 degC; assay type: physicochemical
Method in brief: (§11)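 Racemization kinetics of the atropisomer were examined in neutral media (toluene, water) and basic media (NaOH) with heating above 100 °C.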

[23] = Chemical stability of compound assessed as racemization in presence of HCL at 100 degC after 1 hr; assay type: physicochemical; conditions: buffer
Method in brief: (§12)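 Racemization of the atropisomer was followed in 10% HCl under two conditions: 37 °C for 24 h and 100 °C for 1 h.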

[24] = Chemical stability of compound in water assessed as racemization at above 100 degC; assay type: physicochemical; conditions: buffer; method in brief: as §11
[25] = system: Rattus norvegicus; assay: as §5; assay type: ADME, organism-based; conditions: in vivo; method in brief: as §1
[26] = Chemical stability of compound assessed as racemization in presence of HCL at 37 degC after 24 hrs; assay type: physicochemical; conditions: buffer; method in brief: as §12
[27] = system: Rattus norvegicus; assay: as §6; assay type: ADME, organism-based; conditions: in vivo; method in brief: as §1
[28] = Tmax in rat at 10 mg/kg, po; assay type: ADME, organism-based; conditions: in vivo; method in brief: as §3
[29] = AUC in rat at 10 mg/kg, po; assay type: ADME, organism-based; conditions: in vivo; method in brief: as §3
[30] = Tmax in dog at 2 mg/kg, po; assay type: ADME, organism-based, Canis lupus familiaris; conditions: in vivo; method in brief: as §3
[31] = system: Canis familiaris; assay: as §7; assay type: ADME, organism-based, Canis lupus familiaris; conditions: in vivo
[32] = system: Canis familiaris; assay: as §8; assay type: ADME, organism-based, Canis lupus familiaris; conditions: in vivo
[33] = system: Canis familiaris; assay: as §10; assay type: ADME, organism-based, Canis lupus familiaris; conditions: in vivo
[34] = AUC in dog at 2 mg/kg, po; assay type: ADME, organism-based, Canis lupus familiaris; conditions: in vivo; method in brief: as §3
[35] = Chemical stability of compound in toluene assessed as racemization at above 100 degC; assay type: physicochemical; method in brief: as §11

Structure (SMILES)	CL free [1]	CL free [2]	clearance [3]	microsomal CLint at 1 µM [4]	microsomal CLint at 1 µM [5]	bioavailability [6]	Vd [9]	half-life [10]	half-life [11]	Vd [12]	bioavailability [14]	microsomal CLint at 1 µM [16]	clearance [17]	other results
COc1cc(C(F)(F)F)ccc1N1C(=O)COc2cc(S(=O)(=O)Nc3nccs3)ccc21	–	–	–	–	–	–	–	–	–	–	–	–	–	Stability [18]: Unstable
COc1cc(-c2cccc(C(F)(F)F)c2)ccc1-n1c(=O)ccc2cc(S(=O)(=O)Nc3ncccn3)ccc21	12.8 mL/min/kg	883 mL/min/kg	7 mL/min/kg	12 µL/min/mg	5 µL/min/mg	83%	2.5 L/kg	4.6 h	34 h	0.47 L/kg	79%	< 5 µL/min/mg	0.167 mL/min/kg	Drug uptake [20]: Dose-dependent effect
COc1cc(-c2cccc(OC(F)F)c2)c(F)cc1-n1c(=O)ccc2cc(S(=O)(=O)Nc3ccon3)ccc21	43.3 mL/min/kg	3780 mL/min/kg	15.2 mL/min/kg	< 5 µL/min/mg	< 5 µL/min/mg	30%	2.2 L/kg	1.8 h	11 h	0.22 L/kg	54%	< 5 µL/min/mg	0.3 mL/min/kg	–
COc1cc(-c2cccc(F)c2)c(F)cc1-n1c(=O)ccc2cc(S(=O)(=O)Nc3ccon3)ccc21 (atropisomer P)	33 mL/min/kg	917 mL/min/kg	–	–	–	66%	–	–	–	–	62%	–	–	CL [21]: 3.17 mL/min/kg; Stability [22]: Unstable; Stability [23]: Stable; Stability [24]: Unstable; Vdss [25]: 1.8 L/kg; Stability [26]: Stable; t1/2 [27]: 2.6 h; Tmax [28]: 2.7 h; AUC [29]: 65 µM·h; Tmax [30]: 4 h; t1/2 [31]: 4 h; Vdss [32]: 0.14 L/kg; CL [33]: 0.075 mL/min/kg; AUC [34]: 600 µM·h; Stability [35]: Unstable
COc1cc(-c2cccc(F)c2)c(Cl)cc1-n1c(=O)ccc2cc(S(=O)(=O)Nc3ccon3)cnc21	–	–	–	–	–	–	–	–	–	–	–	–	–	Stability: Unstable

Now from value to molecule, other results behind:

CL free [1]	CL free [2]	clearance [3]	microsomal CLint at 1 µM [4]	microsomal CLint at 1 µM [5]	bioavailability [6]	Vd [9]	half-life [10]	half-life [11]	Vd [12]	bioavailability [14]	microsomal CLint at 1 µM [16]	clearance [17]	Structure (SMILES)	other results
56.7 mL/min/kg	1680 mL/min/kg	10.2 mL/min/kg	16 µL/min/mg	5 µL/min/mg	67%	1.5 L/kg	1.9 h	14 h	0.32 L/kg	116%	< 5 µL/min/mg	0.283 mL/min/kg	COc1cc(-c2ccc(F)c(C)c2)c(F)cc1-n1c(=O)ccc2cc(S(=O)(=O)Nc3ccon3)ccc21	Drug metabolism [7]: Metabolite_Notdetected; Stability: Unstable; Drug metabolism [8]: Metabolite_Notdetected; Drug metabolism [13]: Metabolite_Notdetected; Drug metabolism [15]: Metabolite_Notdetected
96.7 mL/min/kg	1670 mL/min/kg	8.33 mL/min/kg	12 µL/min/mg	< 5 µL/min/mg	55%	1.3 L/kg	2.4 h	12 h	0.47 L/kg	–	< 5 µL/min/mg	0.583 mL/min/kg	COc1cc(-c2cc(OC)c(-n3c(=O)ccc4cc(S(=O)(=O)Nc5ncccn5)ccc43)cc2F)ccc1Cl	F [19]: 157%
–	667 mL/min/kg	4 mL/min/kg	–	–	–	–	–	–	–	–	–	–	COc1cc(C(F)(F)F)ccc1N1CCOc2cc(S(=O)(=O)Nc3nccs3)ccc21	–
